Assay results from publication PMC4215946 (Bioorganic & medicinal chemistry, 2013).

Assays:
[1] = Solubility observation in cell culture medium; assay type: physicochemical; details: cell culture medium (aqueous environment)
CEM cells [2] = experiment: Mitochondrial membrane potential; assay type: cell-based, human
In short: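 CEM cells grown in RPMI with 10% heat-inactivated FBS at 37 °C, 5% CO2, then given 1 µM final test compound for 6 and 8 h. Stained with JC-1 (MitoProbe) per kit protocol: red aggregates mean polarized mitochondria, green monomers mean depolarized. Green cells scored by flow cytometry, about 10,000 events per sample. Controls were 50 µM CCCP, 1% v/v DMSO and untreated cells. Triplicates, mean ± standard deviation; two-tailed paired t-test.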

CEM cells [3] = experiment: Annexin V/PI apoptosis/necrosis assay; assay type: cell-based, human; details: 72 h
In short: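 CEM cells in RPMI/10% heat-inactivated FBS, 50,000 per well, rested 1 h, then dosed from DMSO dilutions; 72 h, 37 °C, 5% CO2. Collected on ice, annexin V-FITC/PI in binding buffer 15 min on ice, dark; ~10,000 events by flow. Apoptotic = early+late annexin-positive; PI-only = necrotic. Controls: untreated, 1% DMSO, 1 mM H2O2. Four wells; three independent experiments.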

caspase-3 = experiment: Live-cell detection of intracellular caspase-3 activation; assay type: cell-based, human; details: CEM cells, 1 µM, 8 h
In short: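 CEM cells in RPMI with 10% heat-inactivated FBS and penicillin/streptomycin, 37 °C, 5% CO2, seeded at 50,000 per well. Exposed to 1 µM test compound (DMSO dilutions) for 8 h, then labelled with fluorogenic NucView 488 caspase-3/7 live-cell substrate. Green-positive cells counted by flow cytometry, about 10,000 events per sample. Controls were 50 µM CCCP, 1% v/v DMSO and untreated cells. Mean ± standard deviation; two-tailed paired t-test.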

For `CCC(=O)c1cc(O)c2ccccc2c1O` [Compound 4, 2-Propanoyl-1,4-naphthohydroquinone], the “solubility in cell culture medium” value [1] was “generated insoluble crystals when added to the cell culture medium”.
In the case of `N#CC(C#N)=NNc1cccc(Cl)c1` [CCCP, carbonyl cyanide 3-chlorophenylhydrazone, reference compound], the “mitochondrial depolarization (JC-1 green signal)” value (CEM cells [2]; 50 µM, positive control) was “strongly induced mitochondrial depolarization”.
In the case of `CCCCCCCCCCCC(=O)c1cc(O)c2ccccc2c1O` [Compound 3, 2-Dodecanoyl-1,4-naphthohydroquinone], the “mitochondrial depolarization (JC-1 green signal)” value (CEM cells [2]; 1 µM, 6 and 8 h) was “induced a significant increase in mitochondrial depolarization from 6 to 8 h”, the “apoptosis (annexin V-FITC positive cells, early + late)” value (CEM cells [3]; 10 µM) was 95.35% and the “mode of cell death (apoptosis vs necrosis)” value (CEM cells [3]; 10 µM) was “preferentially induce cell death via apoptosis”. For the same molecule, the caspase-3 activation (caspase-3) was “has a tendency to induce cytotoxicity via caspase-3 activation”.
In the case of `C/C=C/C(=O)c1cc(O)c2ccccc2c1O` [Compound 7, 2-Crotonyl-1,4-naphthohydroquinone], the “apoptosis (annexin V-FITC positive cells, early + late)” value (CEM cells [3]; 50 µM) was 1.7% and the “mode of cell death (apoptosis vs necrosis)” value (CEM cells [3]; 50 µM) was “elicited a substantial amount of necrosis instead of apoptosis”.
